Source: PubChem
Only a selection was taken, and hits are over-represented in it overall.
T cruzi growth-1 = T. cruzi intracellular proliferation inhibitors, primary screen, cell-based, beta-gal Tulahuen parasites, NIH3T3 host, luminescence. T. cruzi beta-gal in NIH3T3, GalScreen luminescence, 90 h. inhibition, % at 8.34 µM. actives 5.9% (n = 77,000). AID 624255, 2012;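 active means mean inhibition above about 93%, with at least 55% of replicates each passing it, limit read from the data, passing the limit was not always enough; inconclusive means only one of those two conditions holds; inactive means neither condition holds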
IDH1 R132H inh = inhibitors of IDH1 R132H reductase, primary screen, biochemical, plate reader, single point. AID 624101, 2012. actives 0.18% (n = 70,000). diaphorase/resazurin fluorescence, 60 min. inhibition, % at 10 µM. Isocitrate dehydrogenase [NADP] cytoplasmic (Homo sapiens), O75874; in the data active means inhibition above about 34%; inconclusive means no clear call, values can overlap the other calls; inactive means below about 11%
KDM4C inh = inhibitors of GASC-1 (KDM4C) histone demethylase, primary screen, biochemical, single concentration HTS; Lysine-specific demethylase 4C (Homo sapiens), Q9H3R0; GST-KDM4C 2-372, H3K9me3 peptide, LANCE TR-FRET; inhibition, % at 12.5 µM; actives 0.15% (n = 96,000);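 active means mean replicate inhibition above about 25%, with at least 55% of replicates also reaching it, limit read from the data, passing the limit was not always enough; inconclusive means only one of those two conditions met; inactive means neither condition met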
Target sequence (Q9H3R0 2-372 limits assumed): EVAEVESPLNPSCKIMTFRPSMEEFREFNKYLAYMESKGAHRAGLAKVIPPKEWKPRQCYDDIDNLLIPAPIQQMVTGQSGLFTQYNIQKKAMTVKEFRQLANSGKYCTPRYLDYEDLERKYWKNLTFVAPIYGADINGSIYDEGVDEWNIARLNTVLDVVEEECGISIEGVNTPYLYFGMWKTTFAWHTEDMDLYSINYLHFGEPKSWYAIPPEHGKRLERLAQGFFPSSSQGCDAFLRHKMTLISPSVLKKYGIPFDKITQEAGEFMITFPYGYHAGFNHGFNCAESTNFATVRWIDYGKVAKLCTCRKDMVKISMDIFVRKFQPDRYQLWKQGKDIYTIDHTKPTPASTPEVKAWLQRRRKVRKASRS
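Test system – GST-tagged GASC-1 (JMJD2C) catalytic fragment, aa 2-372 · Medium – HEPES buffer, pH 7.5, plus ascorbate · Reagent – H3K9me3 peptide with Fe(II)/2OG · Compound – one test concentration per compound · Timing – 30 min reaction, 60 min detection, RT · Technique – TR-FRET with Eu antibody and ULight streptavidin, EDTA stop · Read-out basis – inhibition from TR-FRET ratio decrease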
T cruzi growth-2 = T. cruzi intracellular proliferation inhibitors, confirmation, cell-based, NIH3T3 host, beta-gal parasite, luminescence, cherry-pick. shares compounds with T cruzi growth-1. T. cruzi beta-gal in NIH3T3, GalScreen luminescence, 90 h. inhibition, % at 8.35 µM. actives 72% (n = 5,600). AID 651739, 2012;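 active means mean replicate inhibition above about 95% and at least 55% of replicates individually reaching it, limit read from the data; inconclusive means only one of the two criteria is met; inactive means neither criterion is met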
T cruzi growth-3 = inhibitors of intracellular T. cruzi replication, confirmation, NIH3T3 host cells, beta-gal parasites, cherry-pick, set 2; shares compounds with T cruzi growth-1; T. cruzi beta-gal in NIH3T3, GalScreen luminescence, 90 h; inhibition, % at 2.09 µM; actives 21% (n = 5,600);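 active means mean inhibition above about 95%, with at least 55% of replicates also reaching it, limit read from the data; inconclusive means meets just one of the two conditions; inactive means meets neither condition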
NIH3T3 tox = cytotoxicity in mouse NIH/3T3 fibroblasts, confirmation, cytotoxicity control for T. cruzi proliferation inhibitor project, cell-based, cherry-pick, single point | actives 14% (n = 5,600) | cytotoxicity (signal decrease), % at 8.35 µM | shares compounds with T cruzi growth-1 | NIH/3T3 viability, CellTiter-Glo ATP luminescence, 90 h;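 active means mean signal decrease across replicates above about 35% based on untreated-well scatter, with enough replicates individually passing, limit read from the data; inconclusive means no rule stated though some were filed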
NIH3T3 tox 2 = NIH/3T3 fibroblast cytotoxicity, confirmation, cytotoxicity control, cell-based, cherry-pick, single point, set 2 | actives 56% (n = 5,600) | NIH/3T3 viability, CellTiter-Glo ATP luminescence, 90 h | inhibition, % at 24.9 µM | shares compounds with T cruzi growth-1;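 active means mean loss of cell viability signal at or above a set limit, and enough replicates individually reaching it; inconclusive means meets only the mean limit or only the replicate share; inactive means meets neither condition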
Large screens that a line does not name were inactive (follow-up assays come after a bar, where shown); ! = repeats disagree.

O=C(Nc1ccccc1F)N1CCCCN2[C@H](CO)[C@@H](c3ccc(C#Cc4ccccc4)cc3)[C@@H]2C1	none (no result: IDH1 R132H inh)
COc1ccc(NC(=O)Nc2ccc3c(c2)C(=O)N([C@@H](C)CO)C[C@@H](C)[C@@H](CN(C)S(=O)(=O)c2ccc(OC)cc2)OCCCC[C@@H](C)O3)cc1	none (no result: IDH1 R132H inh)
CC1(C)O[C@H]2CC(=O)OC[C@@]23[C@H]1CC(=O)[C@@]1(C)C2=CC(=O)O[C@@H](c4ccoc4)[C@]2(C)CC[C@@H]13	none (no result: T cruzi growth-1, KDM4C inh)
CCCCC[C@H](O)CC(=O)CCc1ccc(O)c(OC)c1	none (no result: T cruzi growth-1, KDM4C inh)
C[C@@H]1CN([C@@H](C)CO)C(=O)CCCn2nncc2CO[C@@H]1CN(C)C(=O)c1ccc2ccn(C)c2c1	none
Cc1ccc(-c2ccn(-c3ccc(C)c(Cl)c3)c(=S)n2)cc1	none (no result: T cruzi growth-1, KDM4C inh)
O=C1c2ccccc2C(=O)N1CCCc1nc(-c2cccc([N+](=O)[O-])c2)no1	none (no result: T cruzi growth-1, KDM4C inh)
CC(C)C(NS(=O)(=O)c1ccc(Oc2ccccc2Cl)cc1)C(=O)O (stereo unspecified)	none (no result: T cruzi growth-1, KDM4C inh)
CCn1c(SCC(=O)Nc2cc(C(F)(F)F)cc(C(F)(F)F)c2)nnc1-c1ccncc1	none (no result: T cruzi growth-1, KDM4C inh)
Cc1ccc(S(=O)(=O)Nc2ccc3c(c2)CC(=O)N([C@H](C)CO)C[C@@H](C)[C@H](CN(C)Cc2ccc4c(c2)OCO4)O3)cc1	T cruzi growth-1 104 | T cruzi growth-2 106 | T cruzi growth-3 inactive | NIH3T3 tox inactive | NIH3T3 tox 2 25
O=[N+]([O-])c1cc(C(F)(F)F)ccc1NCCNS(=O)(=O)c1ccc2ccccc2c1	none (no result: T cruzi growth-1, KDM4C inh)
C[C@H](CO)N1C[C@H](C)[C@H](CN(C)S(=O)(=O)c2ccc(Cl)cc2)OCCCC[C@H](C)Oc2ccc(NC(=O)Cc3ccccc3)cc2C1=O	T cruzi growth-1 105.4 (no result: IDH1 R132H inh) | T cruzi growth-2 99.9 | T cruzi growth-3 108.9 | NIH3T3 tox inactive | NIH3T3 tox 2 inactive
CC1=C(C(=O)Nc2ccccc2)C(CC(C)C)n2nc(SCc3cccc(C)c3)nc2N1 (stereo unspecified)	none (no result: T cruzi growth-1, KDM4C inh)
C[C@H](CO)N1C[C@H](C)[C@H](CN(C)Cc2ccc(Oc3ccccc3)cc2)Oc2ncc(-c3cccnc3)cc2C1=O	none
C[C@H](CO)N1C[C@H](C)[C@H](CN(C)C(=O)Nc2ccccc2)OCCCC[C@H](C)Oc2ccc(NC(=O)Nc3ccc(F)cc3)cc2C1=O	none
COc1ccc(S(=O)(=O)N(C)C[C@@H]2Oc3ncc(C#Cc4ccc(OC)c(OC)c4)cc3C(=O)N([C@H](C)CO)C[C@@H]2C)cc1	none
Cc1cc(C)c2oc(-c3cccc(NC(=O)COc4ccc(Cl)cc4)c3C)nc2c1	none (no result: T cruzi growth-1, KDM4C inh)
CC(=O)NC[C@H]1[C@H](c2ccc(C3=CCCC3)cc2)[C@H](CO)N1C(=O)NC(C)C	none (no result: IDH1 R132H inh)
COc1ccc(NC(=O)N2CCCCN3[C@H](C2)[C@@H](c2ccc(-c4ccccc4F)cc2)[C@@H]3CO)cc1	none (no result: IDH1 R132H inh)
Cc1cc(C(F)(F)F)nn1CCCNC(=O)c1cc(-c2ccccc2)nc2ccccc12	none (no result: T cruzi growth-1, KDM4C inh)
O=S(=O)(c1ccccc1)N1CCCCN2[C@H](CO)[C@H](c3ccc(C#Cc4cccnc4)cc3)[C@H]2C1	T cruzi growth-1 109 (no result: IDH1 R132H inh) | T cruzi growth-2 114 | T cruzi growth-3 inactive | NIH3T3 tox inactive | NIH3T3 tox 2 63
COc1ccc(CN(C)C[C@H]2Oc3ccc(NS(=O)(=O)c4ccc(Cl)cc4)cc3CC(=O)N([C@@H](C)CO)C[C@@H]2C)cc1	T cruzi growth-1 107 | T cruzi growth-2 97 | T cruzi growth-3 inactive | NIH3T3 tox inactive | NIH3T3 tox 2 86
C[C@@H]1CCCCO[C@@H](CN(C)Cc2ccc(C(F)(F)F)cc2)[C@@H](C)CN([C@H](C)CO)C(=O)c2cc(NC(=O)Nc3ccc(F)cc3)ccc2O1	T cruzi growth-1 101.8 (no result: IDH1 R132H inh) | T cruzi growth-2 100.9 | T cruzi growth-3 inactive | NIH3T3 tox inactive | NIH3T3 tox 2 inactive
COc1ccc(-c2cc(=O)[nH]c(SCC(=O)Nc3ccc(Oc4ccccc4)cc3)n2)cc1	none (no result: T cruzi growth-1, KDM4C inh)
COc1ccc(-c2ccc([C@@H]3[C@@H](CO)N(C(=O)NC4CCCC4)[C@H]3C#N)cc2)cc1	T cruzi growth-1 inconclusive (no result: IDH1 R132H inh) | T cruzi growth-2 inactive | T cruzi growth-3 inactive | NIH3T3 tox inactive | NIH3T3 tox 2 inactive
C[C@@H]1CCCCO[C@@H](CN(C)Cc2ccc(C(=O)O)cc2)[C@@H](C)CN([C@H](C)CO)C(=O)c2cc(N(C)C)ccc2O1	none (no result: IDH1 R132H inh)
Cc1noc(C)c1S(=O)(=O)Nc1ccc2c(c1)C(=O)N([C@@H](C)CO)C[C@H](C)[C@H](CN(C)Cc1ccc(C(F)(F)F)cc1)OCCCC[C@@H](C)O2	T cruzi growth-1 101 | T cruzi growth-2 104 | T cruzi growth-3 inactive | NIH3T3 tox inactive | NIH3T3 tox 2 inactive
COC(=O)c1ccc(NC(=O)CN(C)S(=O)(=O)c2ccccc2)cc1	none (no result: T cruzi growth-1, KDM4C inh)
O=C(NCCSc1nc2cc(C(F)(F)F)ccc2s1)C12CC3CC(CC(C3)C1)C2	none (no result: T cruzi growth-1, KDM4C inh)
O=C(Nc1ccccc1C(=O)N1CCOCC1)c1ccc(CN2CCOCC2)cc1	none (no result: T cruzi growth-1, KDM4C inh)
C[C@@H]1CN([C@H](C)CO)C(=O)c2cc(N(C)C)ccc2O[C@@H](C)CCCCO[C@@H]1CN(C)Cc1ccc(C(F)(F)F)cc1	T cruzi growth-1 inconclusive (no result: IDH1 R132H inh) | T cruzi growth-2 109 | T cruzi growth-3 inactive | NIH3T3 tox inactive | NIH3T3 tox 2 107
COc1ccc(NC(=O)N2CCCCN3[C@@H](CO)[C@H](c4ccc(-c5ccccc5C)cc4)[C@@H]3C2)cc1	T cruzi growth-1 102.3 (no result: IDH1 R132H inh) | T cruzi growth-2 101.2 | T cruzi growth-3 inactive | NIH3T3 tox inactive | NIH3T3 tox 2 103.7
C[C@@H]1CN([C@H](C)CO)S(=O)(=O)c2ccc(C#Cc3ccccc3)cc2O[C@H]1CN(C)C(=O)Nc1ccccc1	T cruzi growth-1 122 (no result: IDH1 R132H inh) | T cruzi growth-2 109 | T cruzi growth-3 inactive | NIH3T3 tox 37 | NIH3T3 tox 2 50
